Measurements published in PMC4629064 (Acta Pharmaceutica Sinica. B, 2014).
In brackets after ≈: the same amount, converted by molar mass. Several values for one entry are separate records, joined by “and”; a condition that tells them apart may be missing. Equal entries are not always repeated.

Legend:
[1] = Caco-2 cell permeation study; assay type: in vitro ADME; details: human, Caco-2, pH 6.8
[2] = system: Caco-2 cells; assay: Caco-2 cell permeation study; assay type: in vitro ADME; details: apical to basolateral, 187.5 μg/mL of BA, pH 6.8, 37 °C; mean±SD, n=3
[3] = Solubility of BA and BA–PC in water or octanol; assay type: physicochemical; details: octanol, 37 °C, organic solvent or mixture, thermodynamic from solid
[4] = Dispersible uniformity and stability in water; assay type: physicochemical; details: dispersed in water, 37 °C
Outline: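 Free test compound dispersed in water by simple agitation, alongside its phospholipid complex and complex-loaded self-microemulsifying formulation (drug:phospholipid molar ratios 1:1, 1:1.5, 1:2). Samples held at 37 °C in a water bath. Drug in the upper solution quantified by UV spectrophotometry at 316 nm at 0, 4, 8, 12 and 24 h. Bottles inspected visually for bottom precipitate.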

[5] = system: intestine segments (duodenum and jejunum, ileum, colon); assay: In situ single-pass intestinal perfusion; assay type: in vivo, Sprague-Dawley rats; details: rat SPIP, 750 μg/mL BA in KR buffer pH 6.0, mean±SD, n=6
[6] = Oral bioavailability of BA–PC–SMEDDS and BA suspensions; details: both, Sprague-Dawley, rat, in vivo, 75 mg

O=C(O)[C@H]1O[C@@H](Oc2cc3oc(-c4ccccc4)cc(=O)c3c(O)c2O)[C@H](O)[C@@H](O)[C@@H]1O [BA, 5,6-dihydroxy-4-oxygen-2-phenyl-4H-1-benzopyran-7-β-D-glucopyranoseacid]
Papp A→B at 180 min, 187.5 μg/mL [1]: 0.119 ± 0.092 ×10⁻⁶ cm/s
Papp B→A at 180 min, 187.5 μg/mL [1]: 0.365 ± 0.096 ×10⁻⁶ cm/s
efflux ratio at 180 min, 187.5 μg/mL [1]: 3.07
Papp through Caco-2 monolayer [2]: 0.037 ×10^−6, cm/s and 0.037±0.012 ×10^−6, cm/s
solubility at 48 h [3]: 136 ± 12 µg/mL (≈ 305 µM)
Precipitate at the bottom of the bottles (visual) [4]: precipitates
Concentration of BA in the upper solution, initially ([4]; initially): nearly zero
Peff, Colon ([5]; colon): 0.506±0.088 ×10^−4, cm/s
Peff, Duodenum+jejunum ([5]; duodenum+jejunum): 0.139±0.035 ^⁎ ×10^−4, cm/s
Peff, Ileum ([5]; ileum): 0.252±0.081 ^⁎ ×10^−4, cm/s
AUC [6]: 7610 ± 1580 ng·h/mL
Cmax [6]: 1840 ± 470 ng/mL
Tmax [6]: 1.5 h
